Key:
[1] = tested on: Saccharomyces cerevisiae; test: Antifungal activity against Saccharomyces cerevisiae; assay type: functional
In short: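 Broth microdilution following EUCAST for fermentative yeasts, in flat-bottom plates with RPMI 1640 plus 2% glucose. Inoculum was 0.5 × 10^5 to 2.5 × 10^5 CFU/ml. End points were read spectrophotometrically at 24 h: ≥90% growth reduction versus a drug-free control for amphotericin B, and 50% OD reduction for azoles and caspofungin. MFC was the lowest concentration giving 99% killing.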

[2] = Antifungal activity against Rhinocladiella aquaspersa; assay type: functional
In short: (§1)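 Dematiaceous fungi were tested by the EUCAST spore-forming mold reference procedure: flat-bottom microdilution plates, RPMI 1640 plus 2% glucose, inoculum 2 × 105 to 5 × 10^5 CFU/ml. Endpoints were read visually at 24 and 48 h. Polyenes and azoles: 100% growth reduction vs drug-free control. CPF: minimum effective concentration. Run in duplicate and repeated twice.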

[3] = tested on: Clavispora lusitaniae; test: Antifungal activity against Candida lusitaniae; assay type: functional
In short: (§2)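 Broth microdilution in flat-bottom plates in RPMI 1640 with 2% glucose; inoculum 0.5 × 105 to 2.5 × 10^5 CFU/ml. MICs were read spectrophotometrically at 24 h. AMB endpoint: ≥90% growth reduction vs drug-free control well. Azole and CPF endpoint: 50% reduction in optical density. MFC was taken as the lowest concentration giving 99% killing.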

[4] = tested on: Pichia kudriavzevii; test: Antifungal activity against Candida krusei by EUCAST method; assay type: functional; in short: as §2
[5] = tested on: Candida albicans; test: Antifungal activity against Candida albicans by EUCAST method; assay type: functional; in short: as §2
[6] = tested on: Trichosporon asahii; test: Antifungal activity against Trichosporon asahii by EUCAST method; assay type: functional
In short: (§3)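 Nonfermentative yeasts were tested by the EUCAST microdilution recommendations with one change: plates were sealed and agitated at 350 rpm and 30°C for 48 h.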

[7] = tested on: Aspergillus fumigatus; test: Antifungal activity against Aspergillus fumigatus by EUCAST method; assay type: functional
[8] = tested on: Rhizomucor; test: Antifungal activity against Rhizomucor species by EUCAST method; assay type: functional; details: read-out: MEC
In short: (§4)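 Broth microdilution following the EUCAST reference procedure for spore-forming moulds, in flat-bottom plates with RPMI 1640 plus 2% glucose. Inoculum was 2 × 10^5 to 5 × 10^5 CFU/ml. MICs were read visually at 24 and 48 h as 100% growth reduction versus a drug-free control for polyenes and azoles. MEC was used for caspofungin. Tests were run in duplicate and repeated twice.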

[9] = tested on: Saccharomyces cerevisiae; test: Antifungal activity against Saccharomyces cerevisiae by EUCAST method; assay type: functional
In short: (§5)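 EUCAST broth microdilution for yeasts in flat-bottom plates, RPMI 1640 with 2% glucose, inoculum 0.5 × 105 to 2.5 × 10^5 CFU/ml. […] MFC is the lowest concentration giving 99% killing.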

[10] = tested on: Sporothrix schenckii; test: Antifungal activity against Sporothrix schenckii by EUCAST method; assay type: functional; details: read-out: MEC; in short: as §4
[11] = tested on: Trichosporon asahii; test: Antifungal activity against Trichosporon asahii; assay type: functional; in short: as §3
[12] = tested on: Mucor; test: Antifungal activity against Mucor species; assay type: functional
[13] = Antifungal activity against Cryptococcus neoformans var. neoformans; assay type: functional; details: Cryptococcus deneoformans
In short: (§6)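 EUCAST yeast microdilution, modified for nonfermentative yeasts: plates were sealed and agitated at 350 rpm and 30°C for 48 h.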

[14] = Antifungal activity against Cryptococcus neoformans var. neoformans by EUCAST method; assay type: functional; details: Cryptococcus deneoformans; in short: as §6
[15] = tested on: Curvularia australiensis; test: Antifungal activity against Bipolaris australiensis; assay type: functional; in short: as §1
[16] = tested on: Aspergillus flavus; test: Antifungal activity against Aspergillus flavus by EUCAST method; assay type: functional
[17] = tested on: Mucor hiemalis; test: Antifungal activity against Mucor hiemalis by EUCAST method; assay type: functional; details: read-out: MEC
[18] = tested on: Rhizopus arrhizus; test: Antifungal activity against Rhizopus oryzae; assay type: functional; in short: as §4
[19] = tested on: Lomentospora prolificans; test: Antifungal activity against Scedosporium prolificans; assay type: functional; in short: as §4
[20] = tested on: Penicillium sp.; test: Antifungal activity against Penicillium species by EUCAST method; assay type: functional; details: read-out: MEC
[21] = tested on: Curvularia australiensis; test: Antifungal activity against Bipolaris australiensis by EUCAST method; assay type: functional; details: read-out: MEC; in short: as §1
[22] = tested on: Cryptococcus gattii; test: Antifungal activity against Cryptococcus neoformans var. gattii; assay type: functional, Cryptococcus bacillisporus; in short: as §6
[23] = tested on: Scedosporium apiospermum; test: Antifungal activity against Scedosporium apiospermum; assay type: functional; in short: as §4
[24] = tested on: Lichtheimia corymbifera; test: Antifungal activity against Absidia corymbifera by EUCAST method; assay type: functional; details: read-out: MEC
[25] = Antifungal activity against Rhizopus microsporus var. oligosporus by EUCAST method; assay type: functional; in short: as §4
[26] = tested on: Talaromyces marneffei; test: Antifungal activity against Penicillium marneffei; assay type: functional
[27] = tested on: Trichosporon inkin; test: Antifungal activity against Trichosporon inkin; assay type: functional; in short: as §3
[28] = tested on: Curvularia lunata; test: Antifungal activity against Curvularia lunata; assay type: functional
[29] = tested on: Fusarium oxysporum; test: Antifungal activity against Fusarium oxysporum by EUCAST method; assay type: functional; details: read-out: MEC
[30] = tested on: Aspergillus flavus; test: Antifungal activity against Aspergillus flavus; assay type: functional
[31] = tested on: Lichtheimia corymbifera; test: Antifungal activity against Absidia corymbifera; assay type: functional
[32] = tested on: Lomentospora prolificans; test: Antifungal activity against Scedosporium prolificans by EUCAST method; assay type: functional; details: read-out: MEC; in short: as §4
[33] = tested on: Candida tropicalis; test: Antifungal activity against Candida tropicalis by EUCAST method; assay type: functional; in short: as §2
[34] = Antifungal activity against Rhizopus microsporus var. oligosporus; assay type: functional; in short: as §4
[35] = tested on: Trichosporon inkin; test: Antifungal activity against Trichosporon inkin by EUCAST method; assay type: functional; in short: as §3
[36] = tested on: Aspergillus terreus; test: Antifungal activity against Aspergillus terreus; assay type: functional
[37] = tested on: Clavispora lusitaniae; test: Antifungal activity against Candida lusitaniae by EUCAST method; assay type: functional; in short: as §2
[38] = tested on: Absidia; test: Antifungal activity against Absidia species; assay type: functional
[39] = tested on: Cryptococcus gattii; test: Antifungal activity against Cryptococcus neoformans var. gattii by EUCAST method; assay type: functional, Cryptococcus bacillisporus; in short: as §6
[40] = tested on: Cunninghamella; test: Antifungal activity against Cunninghamella species; assay type: functional
[41] = tested on: Nakaseomyces glabratus; test: Antifungal activity against Candida glabrata; assay type: functional; in short: as §2
[42] = tested on: Candida tropicalis; test: Antifungal activity against Candida tropicalis; assay type: functional; in short: as §2
[43] = tested on: Geotrichum candidum; test: Antifungal activity against Geotrichum candidum; assay type: functional
[44] = tested on: Mucor hiemalis; test: Antifungal activity against Mucor hiemalis; assay type: functional
[45] = tested on: Aspergillus fumigatus; test: Antifungal activity against Aspergillus fumigatus; assay type: functional
[46] = tested on: Penicillium sp.; test: Antifungal activity against Penicillium species; assay type: functional
[47] = tested on: Fusarium oxysporum; test: Antifungal activity against Fusarium oxysporum; assay type: functional
[48] = tested on: Rhizopus; test: Antifungal activity against Rhizopus species by EUCAST method; assay type: functional; details: read-out: MEC; in short: as §4
[49] = tested on: Scedosporium apiospermum; test: Antifungal activity against Scedosporium apiospermum by EUCAST method; assay type: functional; details: read-out: MEC; in short: as §4
[50] = tested on: Aspergillus terreus; test: Antifungal activity against Aspergillus terreus by EUCAST method; assay type: functional
[51] = tested on: Candida parapsilosis; test: Antifungal activity against Candida parapsilosis; assay type: functional; details: Lodderomyces parapsilosis; in short: as §2
[52] = tested on: Fusarium solani; test: Antifungal activity against Fusarium solani; assay type: functional
[53] = tested on: Rhizomucor; test: Antifungal activity against Rhizomucor species; assay type: functional
[54] = tested on: Cunninghamella; test: Antifungal activity against Cunninghamella species by EUCAST method; assay type: functional; details: read-out: MEC
[55] = tested on: Sporothrix schenckii; test: Antifungal activity against Sporothrix schenckii; assay type: functional; in short: as §4
[56] = tested on: Rhizopus arrhizus; test: Antifungal activity against Rhizopus oryzae by EUCAST method; assay type: functional; details: read-out: MEC; in short: as §4
[57] = tested on: Rhizopus; test: Antifungal activity against Rhizopus species; assay type: functional; in short: as §4
[58] = tested on: Nakaseomyces glabratus; test: Antifungal activity against Candida glabrata by EUCAST method; assay type: functional; in short: as §2
[59] = tested on: Meyerozyma guilliermondii; test: Antifungal activity against Candida guilliermondii; assay type: functional; in short: as §2
[60] = tested on: Talaromyces marneffei; test: Antifungal activity against Penicillium marneffei by EUCAST method; assay type: functional; details: read-out: MEC
[61] = tested on: Absidia; test: Antifungal activity against Absidia species by EUCAST method; assay type: functional; details: read-out: MEC
[62] = tested on: Meyerozyma guilliermondii; test: Antifungal activity against Candida guilliermondii by EUCAST method; assay type: functional; in short: as §2
[63] = tested on: Pichia kudriavzevii; test: Antifungal activity against Candida krusei; assay type: functional; in short: as §5
[64] = tested on: Mucor; test: Antifungal activity against Mucor species by EUCAST method; assay type: functional; details: read-out: MEC
[65] = tested on: Aspergillus niger; test: Antifungal activity against Aspergillus niger by EUCAST method; assay type: functional
[66] = tested on: Candida parapsilosis; test: Antifungal activity against Candida parapsilosis by EUCAST method; assay type: functional; details: Lodderomyces parapsilosis; in short: as §2
[67] = tested on: Candida albicans; test: Antifungal activity against Candida albicans; assay type: functional; in short: as §2
[68] = tested on: Aspergillus niger; test: Antifungal activity against Aspergillus niger; assay type: functional
[69] = tested on: Curvularia lunata; test: Antifungal activity against Curvularia lunata by EUCAST method; assay type: functional; details: read-out: MEC; in short: as §1
[70] = tested on: Geotrichum candidum; test: Antifungal activity against Geotrichum candidum by EUCAST method; assay type: functional
[71] = Antifungal activity against Rhinocladiella aquaspersa by EUCAST method; assay type: functional; in short: as §1
[72] = tested on: Fusarium solani; test: Antifungal activity against Fusarium solani by EUCAST method; assay type: functional; details: read-out: MEC

CC[C@H](C)C[C@H](C)CCCCCCCCC(=O)N[C@H]1C[C@@H](O)[C@@H](NCCN)NC(=O)[C@@H]2[C@@H](O)CCN2C(=O)[C@H]([C@H](O)CCN)NC(=O)[C@H]([C@H](O)[C@@H](O)c2ccc(O)cc2)NC(=O)[C@@H]2C[C@@H](O)CN2C(=O)[C@H]([C@@H](C)O)NC1=O [CASPOFUNGIN]
0.19 µg/mL: MIC [50]
0.32 µg/mL: MIC [37] | MIC [58]
> 2 µg/mL: MFC [59]
0.28 µg/mL: MIC [16]
1.3 µg/mL: MIC [9]
0.34 µg/mL: MIC [33]
2.04 µg/mL: MIC [14]
2 µg/mL: MFC [63]
0.15 µg/mL: MFC [41] | MFC [67]
0.58 µg/mL: MIC [4]
0.14 µg/mL: MIC [5]
3 µg/mL: MIC [70]
5.33 µg/mL: MIC [35] | MIC [39]
0.25 µg/mL: minimal effective concentration ([7]; read-out: MEC) | minimal effective concentration ([16]; read-out: MEC) | MFC [51] | minimal effective concentration ([65]; read-out: MEC)
> 8 µg/mL: MFC [2] | minimal effective concentration [8] | minimal effective concentration [10] | MFC [11] | MFC [12] | MFC [13] | MFC [15] | minimal effective concentration [17] | MFC [18] | MFC [19] | minimal effective concentration [20] | minimal effective concentration [21] | MFC [22] | MFC [23] | minimal effective concentration [24] | MEC [25] | MFC [26] | MFC [27] | MFC [28] | minimal effective concentration [29] | MFC [30] | MFC [31] | minimal effective concentration [32] | MFC [34] | MFC [36] | MFC [38] | MFC [40] | MFC [43] | MFC [44] | MFC [45] | MFC [46] | MFC [47] | minimal effective concentration [48] | minimal effective concentration [49] | MFC [52] | MFC [53] | minimal effective concentration [54] | MFC [55] | minimal effective concentration [56] | MFC [57] | minimal effective concentration [60] | minimal effective concentration [61] | minimal effective concentration [64] | MFC [68] | minimal effective concentration [69] | MEC [71] | minimal effective concentration [72]
4 µg/mL: MFC [1] | MFC [3] | MIC [6]
0.82 µg/mL: MIC [66]
0.45 µg/mL: MIC [7]
0.68 µg/mL: MIC [62]
0.36 µg/mL: MIC [65]
0.125 µg/mL: minimal effective concentration ([50]; read-out: MEC)
0.5 µg/mL: MFC [42]
